# According to ChEMBL document CHEMBL2417486, “Exploring natural product chemistry and biology with multicomponent reactions. 5. Discovery of a novel tubulin-targeting scaffold derived from the rigidin family of marine alkaloids” (J Med Chem, 2013):
# Activity calls are given as the source filed them. No cut-off for these calls is given here.
# Columns and labels:
# MCF7 = assay: Growth inhibition of human MCF7 cells after 48 hrs by MTT assay; format: functional; settings: MCF7, 48 h
# In short: (§1)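 Cells seeded at 4 × 10^3 per well, grown 24 h, then treated 48 h at 0.004–100 µM from 100 or 25 mM DMSO stocks. Controls were 0.1% DMSO and phenyl arsine oxide. MTT (5 mg/mL) added for 2 h, formazan dissolved in DMSO, A490 read. […] HeLa/MCF-7 in DMEM, MES-SA lines in RPMI-1640, all with 10% FBS.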
# HeLa [1] = assay: Growth inhibition of human HeLa cells after 48 hrs by MTT assay; format: functional; in short: as §1
# HeLa [2] = assay: Cell cycle arrest in human HeLa cells assessed as accumulation at G2/M phase at 1 uM after 32 hrs using Vybrant Orange staining by flow cytometry relative to control; format: functional, cell-based
# In short: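 HeLa cells at 70–80% confluence were seeded at 2 × 10^5 per well in DMEM/10% FBS with penicillin G and streptomycin, left to adhere overnight, then treated at 1 µM for 32 h (0.1% DMSO control). Washed, trypsinized, stained 30 min at 37 °C with 10 µM Vybrant Orange in medium, then analysed by flow cytometry for DNA content.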
# UMSCC22B = assay: Growth inhibition of human UM-SCC-22B cells after 48 hrs by MTT assay; format: functional
# [3] = Growth inhibition of human UM-SCC-10B cells after 48 hrs by MTT assay; format: functional
# [4] = Growth inhibition of human UM-SCC-22A cells after 48 hrs by MTT assay; format: functional
# [5] = Growth inhibition of human UM-SCC-10A cells after 48 hrs by MTT assay; format: functional; settings: UMSCC-10A
# B16-F10 = assay: Growth inhibition of mouse B16F10 cells after 48 hrs by MTT assay; format: functional; settings: B16-F10, 48 h
# A549 = assay: Growth inhibition of human A549 cells after 48 hrs by MTT assay; format: functional; settings: A549, 48 h
# SK-MEL-28 = assay: Growth inhibition of human SK-MEL-28 cells after 48 hrs by MTT assay; format: functional; settings: SK-MEL-28, 48 h
# [6] = Growth inhibition of human U373 cells after 48 hrs by MTT assay; format: functional, U-373MG ATCC; settings: U373 MG
# [7] = Growth inhibition of human Hs683 cells after 48 hrs by MTT assay; format: functional; settings: Hs 683, 48 h
# [8] = Aqueous solubility of the compound by spectrophotometric analysis; format: physicochemical
# In short: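 Compound dispersed in ultrapure water at >0.5 mg/mL; supernatant centrifuged repeatedly until no pellet remained, then diluted 1:2 (solution:DMSO). Concentration read from absorbance at peak 335–336 nm against a calibration line made in 1:2 water/DMSO, and corrected for the DMSO dilution.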
# [9] = molecular target: T1, Tubulin beta (Homo sapiens) (UniProt P68371+Q9H4B7+Q13509+P04350+Q3ZCM7+P07437+Q13885+Q9BVA1+Q9BUF5+A6NNZ2); assay: Inhibition of [3H] radiolabelled colchicine binding to tubulin beta (unknown origin) at 1 uM by DEAE-cellulose filter method; format: protein assay
# [10] = molecular target: T1, Tubulin beta (Homo sapiens); assay: Inhibition of [3H] radiolabelled colchicine binding to tubulin beta (unknown origin) at 5 uM by DEAE-cellulose filter method; format: protein assay
SMILES,GI50 (MCF7) [µM],GI50 (HeLa [1]) [µM],other results
Nc1ncnc2[nH]c(C(=O)c3ccccc3)c(-c3cccs3)c12,15,28,
O=C(c1ccccc1)c1[nH]c2[nH]cnc(=O)c2c1-c1cncc(Br)c1,0.087,0.08,Activity (HeLa [2]): Active; GI50 (UMSCC22B): 0.02 µM; GI50 [3]: 0.13 µM; GI50 [4]: 0.12 µM; GI50 [5]: 0.09 µM; GI50 (B16-F10): 0.04 µM; GI50 (A549): 0.02 µM; GI50 (SK-MEL-28): 0.02 µM; GI50 [6]: 0.03 µM; GI50 [7]: 0.02 µM; solubility [8]: 30 µM
O=C(c1ccccc1)c1[nH]c2[nH]cnc(=O)c2c1-c1cccc(O)c1,1.09,0.86,
COc1cc(-c2c(C(=O)c3ccccc3)[nH]c3[nH]cnc(=O)c23)cc(I)c1OC,40,8.2,
COc1ccc(C(=O)c2[nH]c3[nH]c(=O)[nH]c(=O)c3c2-c2ccc(OC)cc2)cc1,> 100,> 100,
COc1cc(-c2c(C(=O)c3ccc(Br)cc3)[nH]c3[nH]c(=O)[nH]c(=O)c23)cc(OC)c1OC,> 100,> 100,
Nc1ncnc2[nH]c(C(=O)c3ccccc3)c(-c3ccccc3)c12,3.9,4.4,
O=C(c1ccccc1)c1[nH]c2[nH]cnc(=O)c2c1-c1c(Cl)cccc1Cl,2.2,4.9,
O=C(c1ccccc1)c1[nH]c2[nH]cnc(=O)c2c1-c1cccc(Cl)c1,0.06,0.1,
COc1cc(-c2c(C(=O)c3ccccc3)[nH]c3[nH]cnc(=O)c23)cc(Br)c1OC,10,7.1,
COc1ccc(C(=O)c2[nH]c3[nH]cnc(=O)c3c2-c2cc(Br)cc(Br)c2)cc1,0.11,0.3,
N#Cc1cccc(-c2c(C(=O)c3ccc(OCc4ccccc4)cc3)[nH]c3ncnc(N)c23)c1,> 100,> 100,
O=C(c1ccccc1)c1[nH]c2[nH]cnc(=O)c2c1-c1cccc(Br)n1,0.135,0.15,
Nc1ncnc2[nH]c(C(=O)c3ccccc3)c(-c3cc(Br)cc(Br)c3)c12,> 100,> 100,
Nc1ncnc2[nH]c(C(=O)c3ccccc3)c(-c3cncc(Br)c3)c12,> 100,> 100,
O=C(c1ccc(OCc2ccccc2)cc1)c1[nH]c2[nH]cnc(=O)c2c1-c1cc(Br)cc(Br)c1,0.31,0.4,
COc1ccc(-c2c(C(=O)c3ccccc3)[nH]c3ncnc(-c4ccccc4)c23)cc1,75,70,
O=C(c1ccc(OCc2ccccc2)cc1)c1[nH]c2[nH]cnc(=O)c2c1-c1ccccc1,0.053,0.045,
COc1cc(C(=O)c2[nH]c3[nH]c(=O)[nH]c(=O)c3c2-c2cc(OC)c(OC)c(OC)c2)ccc1OCc1ccccc1,> 100,> 100,
COc1cc(-c2c(C(=O)c3ccccc3)[nH]c3[nH]cnc(=O)c23)cc(OC)c1OC,33,48,
O=C(c1ccccc1)c1[nH]c2[nH]c(=O)[nH]c(=O)c2c1-c1cc(Br)cc(Br)c1,47,71,
O=C(c1ccc(O)cc1)c1[nH]c2[nH]cnc(=O)c2c1-c1cc(Br)cc(Br)c1,0.26,0.3,
COc1ccc(/C=C\c2cc(OC)c(OC)c(OC)c2)cc1O,,,inhibition [9]: 89%; inhibition [10]: 99%
O=C(c1ccccc1)c1[nH]c2[nH]cnc(=O)c2c1-c1cccc(Br)c1,0.06,0.13,

SMILES,GI50 (MCF7) [µM],GI50 (HeLa [1]) [µM],other results
COc1ccc(-c2c(C(=O)c3ccccc3)[nH]c3[nH]c(=O)[nH]c(=O)c23)cc1,14,80,
O=C(c1ccc(O)cc1)c1[nH]c2[nH]cnc(=O)c2c1-c1ccccc1,0.3,0.4,
COc1ccc(C(=O)c2[nH]c3[nH]cnc(=O)c3c2-c2cc(OC)c(OC)c(OC)c2)cc1,7,> 100,
COc1cc(-c2c(C(=O)c3ccc(O)cc3)[nH]c3[nH]c(=O)[nH]c(=O)c23)ccc1O,> 100,> 100,
O=C(c1ccc(O)cc1)c1[nH]c2[nH]cnc(=O)c2c1-c1ccc(O)cc1,2.8,4,
COc1cc(-c2c(C(=O)c3ccc(O)cc3)[nH]c3[nH]cnc(=O)c23)ccc1O,3,5,
O=C(c1ccc(O)cc1)c1[nH]c2[nH]c(=O)[nH]c(=O)c2c1-c1ccc(O)cc1,> 100,> 100,
O=C(c1ccc(Br)cc1)c1[nH]c2[nH]cnc(=O)c2c1-c1cc(Br)cc(Br)c1,0.6,2.2,
O=C(c1ccccc1)c1[nH]c2[nH]cnc(=O)c2c1-c1cccnc1,1.26,0.88,
O=C(c1ccccc1)c1[nH]c2[nH]cnc(=O)c2c1-c1cccc(F)c1,0.07,0.065,solubility [8]: 65 µM
COc1cc(C(=O)c2[nH]c3[nH]c(=O)[nH]c(=O)c3c2-c2ccc(O)c(OC)c2)ccc1O,> 100,> 100,
O=C(c1ccc(F)cc1)c1[nH]c2[nH]cnc(=O)c2c1-c1cc(Br)cc(Br)c1,0.8,6.3,
Cc1ccc(-c2ncnc3[nH]c(C(=O)c4ccccc4)c(-c4cc(Br)cc(Br)c4)c23)cc1,7,9,
COc1ccc(C(=O)c2[nH]c3ncnc(-c4ccc(OC)cc4)c3c2-c2ccc(OC)cc2)cc1,8,20,
COc1cc(C(=O)c2[nH]c3[nH]c(=O)[nH]c(=O)c3c2-c2ccc(O)cc2)ccc1O,> 100,> 100,
N#Cc1cccc(-c2c(C(=O)c3ccccc3)[nH]c3[nH]cnc(=O)c23)c1,0.25,0.19,
O=C(c1ccccc1)c1[nH]c2[nH]c(=S)[nH]c(=S)c2c1-c1cc(Br)cc(Br)c1,> 100,> 100,
O=C(c1ccccc1)c1[nH]c2ncnc(-c3ccccc3)c2c1-c1cc(Br)cc(Br)c1,10,18,
O=C(c1ccccc1)c1[nH]c2[nH]cnc(=O)c2c1-c1cc(Br)cs1,56,43,
COc1cc(-c2c(C(=O)c3ccc(F)cc3)[nH]c3[nH]c(=O)[nH]c(=O)c23)cc(OC)c1OC,> 100,> 100,
O=C(c1ccccc1)c1[nH]c2[nH]cnc(=O)c2c1-c1cccc(I)c1,0.15,0.2,
O=C(c1ccccc1)c1[nH]c2ncnc(-c3ccccc3)c2c1-c1cccnc1,51,45,
Nc1ncnc2[nH]c(C(=O)c3ccccc3)c(-c3c(Cl)cccc3Cl)c12,> 100,> 100,
